Results on seven compounds are retold here after paper PMC3739880 (The FASEB Journal, 2011).

One experiment concerns the target T1, Leishmania Ddi1 (Leishmania major, UniProt I7HUG0).
T1 sequence (I7HUG0 148-390): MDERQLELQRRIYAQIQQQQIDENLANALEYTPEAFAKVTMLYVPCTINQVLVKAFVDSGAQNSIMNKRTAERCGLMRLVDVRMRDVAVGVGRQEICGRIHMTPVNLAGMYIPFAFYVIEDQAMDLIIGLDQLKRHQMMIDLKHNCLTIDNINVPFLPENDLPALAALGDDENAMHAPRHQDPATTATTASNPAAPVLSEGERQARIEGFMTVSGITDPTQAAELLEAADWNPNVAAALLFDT
In words: Proteinase inhibitor assay. Format: cell-based, L. major. Particulars: for inhibition at 25 µM: read-out: Y16141 Leishmania, Inhibition at 25 μM (%).

In experiment [1] the test system is Y16141 cells transformed with pVTL260 plasmid. Kind of experiment: Yeast cell morphology, knockout yeast transformed with plasmid alone. Format: cell-based, S. cerevisiae. Particulars: 25 μM inhibitor. The method, boiled down: (§1)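 DDI1-knockout Y16141 carried pVTL260, either alone or encoding full-length Ddi1 orthologs, introduced by lithium acetate transformation. Grown 24 h at 30°C in selective minimal medium with or without 25 μM inhibitor. Morphology examined by phase-contrast microscopy at ×100, with images captured digitally. Fraction of cells with greatly enlarged morphology was recorded.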

Experiment [2] has as its system Y16141 cells expressing human ortholog of Ddi1. Kind of experiment: Yeast cell morphology, Y16141 with human Ddi1 construct. Format: cell-based, S. cerevisiae. Particulars: 25 μM inhibitor; yeast transformed to express the human ortholog of Ddi1. Put shortly: as §1
A further experiment concerns the target T2, S. cerevisiae Ddi1 (Saccharomyces cerevisiae, UniProt P40087).
T2 sequence (P40087 1-428): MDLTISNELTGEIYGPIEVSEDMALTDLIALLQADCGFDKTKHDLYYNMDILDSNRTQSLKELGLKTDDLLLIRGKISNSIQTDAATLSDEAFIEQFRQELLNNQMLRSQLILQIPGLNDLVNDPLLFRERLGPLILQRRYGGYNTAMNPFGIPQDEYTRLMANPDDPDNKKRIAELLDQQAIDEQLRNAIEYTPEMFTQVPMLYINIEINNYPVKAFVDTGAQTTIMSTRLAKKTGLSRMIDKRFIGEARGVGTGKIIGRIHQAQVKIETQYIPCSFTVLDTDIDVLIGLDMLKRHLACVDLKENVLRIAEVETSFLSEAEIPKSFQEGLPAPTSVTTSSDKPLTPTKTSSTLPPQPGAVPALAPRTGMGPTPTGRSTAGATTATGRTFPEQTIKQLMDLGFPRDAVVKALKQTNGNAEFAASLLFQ
In words: Proteinase inhibitor assay. Format: cell-based. Particulars: for inhibition at 25 µM: read-out: Y16141 Ddi1, Inhibition at 25 μM (%). Put shortly: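 S. cerevisiae Ddi1 was expressed from pVTL260 in DDI1-knockout Y16141, transformed by lithium acetate. Colony precultured overnight at 30°C in selective minimal medium, then shaken 48 h at 30°C to A600 ~2 with or without inhibitor (25 μM, or a titration).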

The test system of a further experiment is L. amazonensis. Particulars: read-out: IC50, inhibition of cellular growth and multiplication with L. amazonensis; parasites in culture; cited from earlier work.
Experiment [3] deals with Y16141 cells expressing Saccharomyces Ddi1. Kind of experiment: Yeast cell morphology, Y16141 with Saccharomyces Ddi1 construct. Format: cell-based, S. cerevisiae. Particulars: 25 μM inhibitor, 24 h. The method, boiled down:
as §1

Another experiment addresses T3, human Ddi1 (Homo sapiens, UniProt Q8WTU0).
T3 sequence (Q8WTU0 1-396): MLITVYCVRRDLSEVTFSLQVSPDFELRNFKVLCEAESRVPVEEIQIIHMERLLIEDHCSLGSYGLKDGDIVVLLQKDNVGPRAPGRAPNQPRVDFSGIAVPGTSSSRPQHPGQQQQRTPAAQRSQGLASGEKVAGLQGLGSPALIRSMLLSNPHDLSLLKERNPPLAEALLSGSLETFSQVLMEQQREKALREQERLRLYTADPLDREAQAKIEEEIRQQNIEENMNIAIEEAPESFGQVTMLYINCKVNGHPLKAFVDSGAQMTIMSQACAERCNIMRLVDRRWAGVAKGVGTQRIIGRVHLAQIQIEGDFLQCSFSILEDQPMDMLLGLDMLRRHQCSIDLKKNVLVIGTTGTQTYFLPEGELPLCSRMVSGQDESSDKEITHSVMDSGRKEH
In words: Proteinase inhibitor assay. Format: cell-based. Particulars: for inhibition at 25 µM: read-out: Y16141 human, Inhibition at 25 μM (%). The method, boiled down: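 Yeast DDI1-knockout Y16141 (BY4742 derivative) carrying the human Ddi1 ortholog in pVTL260, grown in selective minimal medium. Cultures shaken 48 h at 30°C to A600 ~2 with or without inhibitor (25 μM, or titrated). Supernatant protein measured against a BSA standard and expressed per mg dried-pellet weight. IC50 from a 4-parameter logistic fit. Means ± se, n=6.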

Experiment [4] has as its system wild-type S. cerevisiae BY4742. In words: Proteinase inhibitor assay. Format: cell-based. Particulars: Saccharomyces cerevisiae, read-out: BY4742, inhibition at 25 μM (%). The method, boiled down:
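Wild-type BY4742 colony precultured overnight at 30°C in selective minimal medium, then shaken 48 h at 30°C to A600 ~2 with or without 25 μM inhibitor. Cells pelleted by centrifugation. Supernatant protein measured by RC DC assay with BSA standard and expressed as mg secreted per mg dry weight of pellet dried at 100°C. n=6.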

Another experiment deals with L. major. Particulars: read-out: IC50, growth inhibition in L. major; parasites in culture; cited from earlier work.
In experiment [5] the test system is Y16141 cells expressing L. major Ddi1 ortholog. In words: Yeast cell morphology, Y16141 with Leishmania Ddi1 construct. Format: cell-based, S. cerevisiae. Particulars: 25 μM inhibitor, 24 h. The method, boiled down: as §1
Another experiment has as its system L. infantum. Particulars: cited from earlier work.
Another experiment concerns Leishmania donovani. Particulars: cited from earlier work.

As a reminder, the IC50 is the concentration that inhibits the measured activity by half. Usually inhibition stands for the share of the control response that was lost under treatment. As to `CC(C)CN(C[C@@H](O)[C@H](Cc1ccccc1)NC(=O)O[C@H]1CCOC1)S(=O)(=O)c1ccc(N)cc1` [Amprenavir], the results for the IC50 against Leishmania Ddi1, against S. cerevisiae Ddi1 and in the experiment on L. amazonensis were 5.7 ± 0.7 µM, 2.8 ± 0.2 µM and 62 µM, respectively. The inhibition at 25 µM at Leishmania Ddi1 amounted to 100%; on S. cerevisiae Ddi1, 95%; on human Ddi1 it was 9%; in experiment [4], 91%. For the same compound, the “effect on cell morphology” value in experiment [1] and in [2] was “no effects” throughout. In [3], the “cells with greatly enlarged morphologies (% of cells)” value is recorded as ~75 % of cells.

On to `CC(C)(C)NC(=O)[C@@H]1CN(Cc2cccnc2)CCN1C[C@@H](O)C[C@@H](Cc1ccccc1)C(=O)N[C@H]1c2ccccc2C[C@H]1O` [Indinavir], for which the IC50 is 3 ± 0.2 µM against Leishmania Ddi1 and 8 µM in the experiment on L. major. The inhibition at 25 µM on Leishmania Ddi1 is 100%; on S. cerevisiae Ddi1, 24%; at human Ddi1, 38%; in experiment [4], 36%.

With `Cc1cccc(C)c1OCC(=O)N[C@@H](Cc1ccccc1)[C@@H](O)C[C@H](Cc1ccccc1)NC(=O)[C@H](C(C)C)N1CCCNC1=O` [Lopinavir], the IC50 on Leishmania Ddi1 is 56 ± 4 µM; in the experiment with L. amazonensis, 16 µM. For the same compound, the inhibition at 25 µM on Leishmania Ddi1 worked out at 38%; at S. cerevisiae Ddi1, 6%; at human Ddi1 it was 0%; in [4], 6%.

Turning to `Cc1c(O)cccc1C(=O)N[C@@H](CSc1ccccc1)[C@H](O)CN1C[C@H]2CCCC[C@H]2C[C@H]1C(=O)NC(C)(C)C` [Nelfinavir], the IC50 against Leishmania Ddi1 is 0.44 ± 0.03 µM; in the experiment on L. amazonensis it was 15 µM; at human Ddi1, 3.4 ± 0.4 µM. Besides, at Leishmania Ddi1 (Y16141 expressing the L. major Ddi1 ortholog, Eq. 1 fit), the Hill slope factor is recorded as 0.72 ± 0.04. The inhibition at 25 µM was 100% on Leishmania Ddi1, 40% at S. cerevisiae Ddi1, 97% on human Ddi1 and 50% in experiment [4]. Further, the “effect on cell morphology” value in [1] and in experiment [2] was “no effects” throughout. Besides, the “cells with greatly enlarged morphologies (% of cells)” value in [5] is listed as ~95 % of cells. The “sensitivity of L. infantum” value in the experiment on L. infantum was “tens of micromolar range”. The “sensitivity of Leishmania donovani” value in the experiment on Leishmania donovani is recorded as “tens of micromolar range”.

As to `CC(C)c1nc(CN(C)C(=O)N[C@H](C(=O)N[C@@H](Cc2ccccc2)C[C@H](O)[C@H](Cc2ccccc2)NC(=O)OCc2cncs2)C(C)C)cs1` [Ritonavir], the inhibition at 25 µM on Leishmania Ddi1 was 22%; on S. cerevisiae Ddi1 it was 0%; on human Ddi1, 3%; in experiment [4], 1%.

Turning to `CC(C)(C)NC(=O)[C@@H]1C[C@@H]2CCCC[C@@H]2CN1C[C@@H](O)[C@H](Cc1ccccc1)NC(=O)[C@H](CC(N)=O)NC(=O)c1ccc2ccccc2n1` [Saquinavir], the IC50 against Leishmania Ddi1 was 2.8 ± 0.3 µM; with L. major, 7 µM. In addition, the inhibition at 25 µM at Leishmania Ddi1 is 100%; on S. cerevisiae Ddi1, 24%; at human Ddi1, 18%; in [4], 31%.

As to `CCC[C@@]1(CCc2ccccc2)CC(O)=C([C@H](CC)c2cccc(NS(=O)(=O)c3ccc(C(F)(F)F)cn3)c2)C(=O)O1` [Tipranavir], the IC50 on Leishmania Ddi1 stood at 2.9 ± 0.2 µM; against human Ddi1, 1.5 ± 0.2 µM. Further, the inhibition at 25 µM at Leishmania Ddi1 turned out to be 97%; on S. cerevisiae Ddi1, 86%; at human Ddi1, 90%; in experiment [4], 58%.
